Hits are enriched below; roughly 3.7% of the tested compounds scored in any of these assays.
KCNK3 block: human KCNK3 channel inhibitors, primary screen, CHO cells, FluxOR thallium flux, B-score; Potassium channel subfamily K member 3 (Homo sapiens), O14649; FluxOR fluorescence; active compounds read low; B-score at 10 µM; actives 0.84% (n = 340,000);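 active = B-score under library mean minus 4 SD, starting fluorescence ratio at most library mean plus 5 SD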;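 note: more negative B-score means stronger inhibition of thallium flux through KCNK3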
KCNQ1 inh: inhibitors of human KCNQ1 channel, primary screen, cell-based, thallium flux, high-throughput; CHO-K1 KCNQ1, FluxOR thallium flux fluorescence; active compounds read high; B-score at 10 µM; actives 1.3% (n = 310,000); AID 2642, 2010;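 active = compounds whose thallium flux B-score, printed positive for inhibition, exceeds three library SD while starting fluorescence stays within three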;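 note: channel opened by potassium depolarization with thallium stimulus after 20 min compound exposure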
KCNK9 block: KCNK9 potassium channel inhibitors, primary screen, HEK293 cells, thallium flux; Potassium channel subfamily K member 9 (Homo sapiens), Q9NPC2; FluxOR thallium flux fluorescence; active compounds read low; B-score at 10 µM; actives 1.2% (n = 310,000); AID 488922, 2010;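 active = ratio B-score over 3 SD below the library mean, with starting fluorescence within 5 SD of its mean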;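 note: negative B-score means less thallium flux so channel inhibition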
Kir21 inh: inhibitors of mouse Kir2.1 inward-rectifier potassium channel; Inward rectifier potassium channel 2 (Mus musculus), P35561; HEK293-Kir2.1, FluxOR thallium flux fluorescence; active compounds read low; B-score at 10 µM; actives 0.85% (n = 310,000); AID 1672, 2009;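 active = fluorescence ratio B-score at or below minus 3 SD of library scores, with starting-brightness B-score within 2 SD, cut at about -4.2 in these data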;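 note: channel flux triggered by added potassium and thallium sulfate stimulus; B-score of peak minus minimum fluorescence over baseline after thallium stimulus; more negative B-score means stronger Kir2.1 block with less thallium influx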
hERG protect: hERG rescue from dofetilide block, primary screen, cell-based, CHO-hERG, FluxOR thallium flux, dofetilide IC70 | actives 0.51% (n = 310,000) | AID 1511, 2009 | dofetilide IC70 present | activation (rescue from dofetilide block), less the hit threshold, % at 10 µM;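 active = activation above the mean of controls blocked by dofetilide plus 5 SD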;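 note: thallium influx through hERG after potassium depolarization seen as dye fluorescence rise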
Target sequence (Q12809 whole entry, looked up): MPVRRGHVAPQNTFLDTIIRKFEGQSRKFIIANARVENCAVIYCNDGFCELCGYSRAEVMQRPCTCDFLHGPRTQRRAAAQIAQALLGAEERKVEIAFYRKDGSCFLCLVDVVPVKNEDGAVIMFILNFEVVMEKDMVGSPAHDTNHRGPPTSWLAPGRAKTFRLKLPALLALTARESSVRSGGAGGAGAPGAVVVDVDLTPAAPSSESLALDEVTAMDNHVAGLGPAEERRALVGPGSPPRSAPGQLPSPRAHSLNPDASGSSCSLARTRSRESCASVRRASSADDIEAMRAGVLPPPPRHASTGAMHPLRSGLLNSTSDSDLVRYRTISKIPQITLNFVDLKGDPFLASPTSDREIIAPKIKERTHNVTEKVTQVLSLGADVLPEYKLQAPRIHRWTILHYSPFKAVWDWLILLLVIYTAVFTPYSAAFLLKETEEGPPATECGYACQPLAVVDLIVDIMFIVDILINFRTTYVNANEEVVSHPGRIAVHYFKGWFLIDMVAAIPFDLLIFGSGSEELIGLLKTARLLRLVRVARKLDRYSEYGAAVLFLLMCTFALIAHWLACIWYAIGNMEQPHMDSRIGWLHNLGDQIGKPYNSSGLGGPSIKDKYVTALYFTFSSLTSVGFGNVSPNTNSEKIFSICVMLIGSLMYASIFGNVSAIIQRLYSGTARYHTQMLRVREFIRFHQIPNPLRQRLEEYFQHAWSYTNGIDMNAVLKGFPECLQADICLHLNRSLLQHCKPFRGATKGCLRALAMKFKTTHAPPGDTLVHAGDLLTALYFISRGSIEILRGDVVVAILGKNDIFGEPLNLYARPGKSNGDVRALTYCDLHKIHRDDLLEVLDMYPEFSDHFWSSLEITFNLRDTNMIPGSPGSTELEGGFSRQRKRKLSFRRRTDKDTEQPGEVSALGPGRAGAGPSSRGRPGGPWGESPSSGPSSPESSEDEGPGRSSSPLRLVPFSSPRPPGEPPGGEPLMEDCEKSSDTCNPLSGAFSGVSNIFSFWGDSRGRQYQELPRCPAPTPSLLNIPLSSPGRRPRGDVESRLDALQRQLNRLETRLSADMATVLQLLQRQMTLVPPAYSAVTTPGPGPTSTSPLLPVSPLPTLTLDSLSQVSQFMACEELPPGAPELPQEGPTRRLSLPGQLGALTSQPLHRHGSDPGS
KCNQ1 pot: potentiators or activators of KCNQ1 channel, primary screen, cell-based, thallium flux, high-throughput; Potassium voltage-gated channel subfamily KQT member 1 (Homo sapiens), P51787; CHO-K1 KCNQ1, thallium flux FluxOR fluorescence; active compounds read high; B-score at 10 µM; actives 0.35% (n = 310,000);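 active = fluorescence ratio B-score, a plate-corrected score, at least three library SD, with initial intensity B-score within 5 SD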
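Assay system: CHO-K1 cells stably expressing KCNQ1; Medium: assay buffer with matched DMSO; Also added: K+/Tl+ depolarizing stimulus; Dosing: single dose; Timing: dye 90 min, compound 20 min, room temperature; Measured by: kinetic FluxOR thallium fluorescence, 10-s 1-Hz baseline, 110-s post-stimulus read; Read-out: peak-minus-minimum fluorescence over initial fluorescence, negative-control normalized, B-scored.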
KCNK3 inh conf: retest of human KCNK3 channel inhibitors, confirmation, CHO cells, FluxOR thallium flux, triplicate; FluxOR fluorescence; 0% buffer, 100% carvedilol maximal block; actives 99% (n = 2,400); ratio percent of control, % at 10 µM; shares compounds with KCNK3 block;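 active = ratio percent of control, averaged over triplicates, above buffer control mean plus 5 SD, cut at about 64% in these data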;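 note: ratio is the fluorescence rise from min to max over baseline after thallium stimulus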
KCNK3 noninduced: thallium flux inhibition in non-induced cells, primary screen, counter-screen for KCNK3 inhibitor project, cell-based, non-induced KCNK3 line, FluxOR thallium, triplicate; shares compounds with KCNK3 block; non-induced KCNK3 parental cells; active compounds read low; thallium flux ratio (lower = more inhibition) at 10 µM; actives 40% (n = 2,400); AID 651747, 2012;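 active = thallium flux ratio, averaged over three wells, more than 5 SD below the buffer control mean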;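 note: host cells are CHO cells without KCNK3 induction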
Of the large screens only hits and unclear results are named; the others gave an inactive call (follow-up assays come after a bar, where shown).

C=CCc1cc(C)ccc1OCCCC(C(=O)OCC)C(=O)OCC	KCNK3 block -11.8 | KCNK3 inh conf 101.0 | KCNK3 noninduced inactive
Cc1cc(Cl)ccc1NC(=O)C1CCN(S(C)(=O)=O)CC1	none
Cc1cc(N2CCOCC2)nc(N2CCOCC2)n1	none
O=C(Nc1ccccc1N1CCOCC1)c1cccc(Oc2ccccc2)c1	KCNK3 block -9.6 | KCNK3 inh conf 96 | KCNK3 noninduced inactive
Cc1nc(C)c(C(=O)N2CCCC(C(=O)c3ccc4ccccc4c3)C2)s1 (stereo not drawn)	none
C(=Cc1c[nH]c2ccccc12)c1nccc2ccccc12	KCNK3 block -14 (no result: KCNQ1 inh, KCNK9 block, Kir21 inh, hERG protect, KCNQ1 pot) | KCNK3 inh conf 167 | KCNK3 noninduced 0.044
CCC1(c2ccc(F)cc2)NC(=O)N(CC(=O)NC2CCCCCC2)C1=O (stereo not drawn)	none (no result: KCNQ1 inh, KCNK9 block, Kir21 inh, hERG protect, KCNQ1 pot)
Cc1sc2ncnc(N3CCC(C(=O)Oc4cccc(Cl)c4Cl)CC3)c2c1C	KCNK3 block -9.14, KCNK9 block -8.09 | KCNK3 inh conf 96.3 | KCNK3 noninduced inactive
Cc1onc(-c2ccccc2Cl)c1C(=O)NCc1cccnc1	none
COc1ccc(C(=O)NCCc2nnc(SCc3nc4ccccc4c(=O)[nH]3)n2C)cc1	none
CCSc1nc(-c2ccc(OC)cc2)ccc1C#N	KCNK3 block -8.8 | KCNK3 inh conf 113 | KCNK3 noninduced inactive
COc1cccc(NC(=O)CN(C)C(=O)/C=C/c2cn(-c3ccccc3)nc2-c2ccc(C)cc2)c1	KCNK3 block -8.7, KCNQ1 inh 10 | KCNK3 inh conf 92 | KCNK3 noninduced inactive
CCOc1ccc(CN(C)C(=O)c2ccc(NC(=O)CC3SC(N4CCCC4)=NC3=O)cc2)cc1 (stereo not drawn)	none
O=C(CCSc1ccccc1)Nc1nc2c(s1)COc1ccccc1-2	KCNK3 block -9.4 | KCNK3 inh conf 105 | KCNK3 noninduced inactive
Cc1ccc(C(=O)Nc2ccccc2C(=O)O)cc1S(=O)(=O)NCc1ccccc1	none
Cc1cc(C)nc(N(C#N)Cc2cccc3ccccc23)n1	KCNK3 block -9.2 | KCNK3 inh conf 74 | KCNK3 noninduced inactive
COc1ccc(-c2c(C)nn3c(N4CCCCCC4)cc(C)nc23)cc1OC	none
CCN(CC)S(=O)(=O)c1cc(NC(=O)C(=O)c2c(-c3ccccc3)cc3ccccn23)ccc1C	KCNK3 block -10.2 | KCNK3 inh conf 105.3 | KCNK3 noninduced inactive
CCCN1CCN(c2nc(-c3cccs3)nc3ccccc23)CC1	none
CC1(C)NC(C(=O)O)Cc2c1[nH]c1ccccc21 (stereo not drawn)	none
Oc1cnc2ccccc2c1CN1CCOCC1	KCNK3 block -8.95 | KCNK3 inh conf 81.7 | KCNK3 noninduced inactive
CCCCn1nc(NC(=O)c2cccs2)c2cc3ccccc3nc21	KCNK3 block -9.53 | KCNK3 inh conf 117.7 | KCNK3 noninduced 0.14
COc1cccc(NC(=O)c2ccc(N3C(=O)C4CC=CCC4C3=O)cc2)c1 (stereo not drawn)	none
CC(Sc1nnnn1-c1ccc(O)cc1)C(=O)NC1CCCCC1C (stereo not drawn)	none
CC(=O)Nc1ccc(NC(=O)CSc2ccc3nnc(CCNS(=O)(=O)c4ccc(C)cc4)n3n2)cc1	none
NS(=O)(=O)c1ccc(N2CCN(CCOc3ccc(Cl)cc3)CC2)nc1	none
COc1ccc(/C=C/C(=O)OCc2cccc([N+](=O)[O-])c2)cc1	KCNK3 block -9.59 | KCNK3 inh conf 95.3 | KCNK3 noninduced 0.14
Cc1cccc(NC(=O)COC(=O)c2ccc(C)c(S(=O)(=O)N3CCCCC3)c2)c1	KCNK3 block -12 (no result: KCNQ1 inh, KCNK9 block, Kir21 inh, hERG protect, KCNQ1 pot) | KCNK3 inh conf 97 | KCNK3 noninduced inactive
CC1Cc2ccccc2N1S(=O)(=O)c1cccs1 (stereo not drawn)	KCNK3 block -9.4 | KCNK3 inh conf 124 | KCNK3 noninduced 0.13
Cc1ccc(C)c(NC(=O)CN(C)C(=O)COc2cccc3c2OC(C)(C)C3)c1	none
COc1ccccc1NS(=O)(=O)c1ccc(C)c(NS(=O)(=O)c2cc(NC(C)=O)ccc2OC)c1	none (no result: KCNQ1 inh, KCNK9 block, Kir21 inh, hERG protect, KCNQ1 pot)
O=C(c1ccccc1)c1ccc(Sc2ccc([N+](=O)[O-])cc2)cc1	KCNK3 block -8.8 | KCNK3 inh conf 115 | KCNK3 noninduced 0.15
COc1ccccc1CNC(=O)c1sccc1-c1ccccc1	KCNK3 block -9.98, Kir21 inh -6.56 | KCNK3 inh conf 103.3 | KCNK3 noninduced inactive
C/C(=N\NC(=O)C1(C)CC1(Br)Br)c1cccc(NC(=O)c2ccc(C)o2)c1 (stereo not drawn)	KCNK3 block -9.62 | KCNK3 inh conf 107.7 | KCNK3 noninduced 0.139
Cc1cc(SCC(N)=O)nc(SCC(=O)c2ccccc2)n1	none
CC(=O)N1c2ccc(S(=O)(=O)N3CCC(C(=O)N4CCC(C)CC4)CC3)cc2CC1C (stereo not drawn)	none
O=C1c2cccc3cccc(c23)N1Cc1cccc(F)c1	KCNK3 block -13.6 | KCNK3 inh conf 101.0 | KCNK3 noninduced inactive
Cc1ccc(S(=O)(=O)Nc2cccc3c2O[C@H](CN(C)C(=O)Nc2cccc4ccccc24)[C@H](C)CN([C@H](C)CO)C3=O)cc1	none (no result: KCNQ1 inh, KCNK9 block, Kir21 inh, hERG protect, KCNQ1 pot)
O=C(NCC1CC1)c1onc(CSc2ccc(F)cc2)c1C(=O)NCC1CC1	none
CCn1c2ccccc2c2nnc(SCc3ccccc3)nc21	KCNK3 block -12, KCNK9 block -6.59 | KCNK3 inh conf 106.3 | KCNK3 noninduced inactive
COc1ccc(O)c(C(=O)c2cc(C#N)c(=O)n(-c3ccc(Cl)cc3)c2)c1	none
O=C(Cc1ccccc1F)Nc1nc(-c2ccc(F)cc2)cs1	KCNK3 block -11 | KCNK3 inh conf 126 | KCNK3 noninduced inactive
COc1cccc(N(CC(=O)NC2CCCCC2)C(=O)Cn2nnc(-c3ccc(C)o3)n2)c1	none
COc1ccc(NC(=O)Nc2ccc3c(c2)C(=O)N([C@@H](C)CO)C[C@@H](C)[C@@H](CN(C)S(=O)(=O)c2cn(C)cn2)O3)cc1	none (no result: KCNQ1 inh, KCNK9 block, Kir21 inh, hERG protect, KCNQ1 pot)
CC(O)CN1C(=O)C(CC(=O)Nc2ccc(Cl)cc2)SC1=Nc1ccccc1 (stereo not drawn)	KCNK3 block -9.45 | KCNK3 inh conf 109.7 | KCNK3 noninduced inactive
